Measurements reported in PMC9946004 (Infection and Drug Resistance, 2023).
≈ marks a conversion by molar mass, not a printed value.

Tests used:
Assay in all cases: MIC by broth microdilution
Format in all cases: cell-based
Settings in all cases: Staphylococcus aureus
[1] = test system: S. aureus ATCC29213
How it was run: (§1)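 Broth microdilution per CLSI 2018 in Mueller–Hinton broth, in triplicate. Inoculum was 5×10^5 CFU/mL, incubated 20 h at 37 °C. MIC was the lowest concentration with no visible growth. ATCC29213 served as the quality-control strain.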

[2] = test system: S. aureus 18-W27-73 (MRSA)
How it was run: as §1

[3] = test system: S. aureus 18-W26-14 (MRSA)
How it was run: as §1

SMILES | MIC [1] | MIC [2] | MIC [3]
CC(=O)NC[C@H]1CN(c2ccc(N3CCOCC3)c(F)c2)C(=O)O1 [Linezolid, linezolid] | 2 µg/mL (≈ 5.93 µM) | 2 µg/mL (≈ 5.93 µM) | 4 µg/mL (≈ 11.9 µM)
CN[C@H](CC(C)C)C(=O)N[C@H]1C(=O)N[C@@H](CC(N)=O)C(=O)N[C@H]2C(=O)N[C@H]3C(=O)N[C@H](C(=O)N[C@H](C(=O)O)c4cc(O)cc(O)c4-c4cc3ccc4O)[C@H](O)c3ccc(c(Cl)c3)Oc3cc2cc(c3O[C@@H]2O[C@H](CO)[C@@H](O)[C@H](O)[C@H]2O[C@H]2C[C@](C)(N)[C@H](O)[C@H](C)O2)Oc2ccc(cc2Cl)[C@H]1O [Vancomycin, vancomycin] | 1 µg/mL (≈ 0.69 µM) | 1 µg/mL (≈ 0.69 µM) | 2 µg/mL (≈ 1.38 µM)
